Experimental data: ChEMBL document CHEMBL2396592, “Discovery of Dap-3 polymyxin analogues for the treatment of multidrug-resistant Gram-negative nosocomial infections” (J Med Chem, 2013)
Converted amounts (≈) assume the structure as drawn. Where a SMILES comes first, the peptide text is derived from it. Bridges are numbered along the chain shown (N, C = ends). [ ]: non-standard residue; d: D form. The star is where a group is joined. Isonicotinoyl(2-Ph) = O=C(c1ccnc(-c2ccccc2)c1)*; X11 = COc1cc(C(=O)*)cc(-c2ccccc2)c1; X12 = O=C(c1ccc(Cl)c(-c2ccccc2)c1)*; X17 = O=S(=O)(c1cccc(-c2ccccc2)c1)*; X4 = O=C(c1ccnc(-c2ccc(Cl)cc2)c1)*; X5 = O=C(c1ccc(Cl)c(-c2ccccn2)c1)*; X9 = COc1ccc(-c2cc(C(=O)*)ccn2)cc1; X13 = COc1ccc(-c2ccccc2)cc1C(=O)*; X8 = N#Cc1cc(C(=O)*)ccc1-c1ccccc1; X1 = O=C(c1cnnc(-c2ccccc2)c1)*; Dab = NCC[C@H](N)C(=O)O; Dap = NC[C@H](N)C(=O)O

Legend:
[1] = Cytotoxicity against human RPTEC after 24 hrs by LDH assay; assay type: cell-based; settings: RPTEC cells, read-out: TC50
Summary of the method: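 Primary human renal proximal tubule epithelial cells in REGM (EGF, hydrocortisone, epinephrine, insulin, T3, transferrin, gentamycin/amphotericin-B, FBS). After 72 h of growth at 37 °C, 5% CO2, cells were exposed for 24 h to aqueous compound at 100, 67, 44, 30, 20 and 13 μM. LDH release into the supernatant was measured by kit and TC50 (μM) derived, with PMB and PMBN as controls.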

Escherichia coli = assay: Antibacterial activity against polymyxin-sensitive Escherichia coli isolate 1 assessed as growth inhibition by broth microdilution method; assay type: functional
Klebsiella pneumoniae = assay: Antibacterial activity against polymyxin-sensitive ESBL-positive Klebsiella pneumoniae clinical isolate 3700 assessed as growth inhibition by broth microdilution method; assay type: functional
Acinetobacter baumannii [2] = assay: Antibacterial activity against polymyxin-sensitive Acinetobacter baumannii clinical isolate 3167 assessed as growth inhibition by broth microdilution method; assay type: functional
Acinetobacter baumannii [3] = assay: Antibacterial activity against polymyxin-resistant Acinetobacter baumannii clinical isolate 1649 assessed as growth inhibition by broth microdilution method; assay type: functional
Acinetobacter baumannii [4] = assay: Bactericidal activity against polymyxin-resistant Acinetobacter baumannii clinical isolate 1649; assay type: functional
Pseudomonas aeruginosa [5] = assay: Antibacterial activity against polymyxin-sensitive Pseudomonas aeruginosa 1401 assessed as growth inhibition by broth microdilution method; assay type: functional
Summary of the method: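 CLSI broth microdilution MIC against P. aeruginosa 1401 (PA01) and 1402 (UC12120), the two strains used in the mouse thigh model.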

Pseudomonas aeruginosa [6] = assay: Antibacterial activity against polymyxin-resistant Pseudomonas aeruginosa clinical isolate 1646 assessed as growth inhibition by broth microdilution method; assay type: functional
Summary of the method: (§1)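 Test strain PA-1646 is a P. aeruginosa isolate with a mutated PmrAB two-component system. The system is constitutively active, so the modified lipid A moiety is constantly expressed on the cell surface, giving a polymyxin-resistant phenotype.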

Pseudomonas aeruginosa [7] = assay: Bactericidal activity against polymyxin-resistant Pseudomonas aeruginosa clinical isolate 1646; assay type: functional; summary of the method: as §1

Row | Compound | CC50 at 24 h [1] [µM] | MIC (Escherichia coli) [µg/mL] | MIC (Klebsiella pneumoniae) [µg/mL] | MIC (Acinetobacter baumannii [2]) [µg/mL] | MIC (Acinetobacter baumannii [3]) [µg/mL] | MBC (Acinetobacter baumannii [4]) [µg/mL] | MIC (Pseudomonas aeruginosa [5]) [µg/mL] | MIC (Pseudomonas aeruginosa [6]) [µg/mL] | MBC (Pseudomonas aeruginosa [7]) [µg/mL]
1 | CC(C)C[C@@H]1NC(=O)[C@@H](Cc2ccccc2)NC(=O)[C@H](CCN)NC(=O)[C@@H](NC(=O)[C@H](CCN)NC(=O)[C@@H](N)[C@@H](C)O)CCNC(=O)[C@H]([C@@H](C)O)NC(=O)[C@H](CCN)NC(=O)[C@H](CCN)NC1=O [POLYMYXIN B NONAPEPTIDE] (H-T[Dab][Dab][Dab][dF]L[Dab][Dab]T; lactam 3-C) | > 100 | > 64 | > 64 | > 64 | > 64 | > 64 | > 64 | > 64 | > 64
2 | CC(C)C[C@@H]1NC(=O)[C@@H](Cc2ccccc2)NC(=O)[C@H](CCN)NC(=O)[C@@H](NC(=O)[C@H](CN)NC(=O)[C@@H](NC(=O)[C@H](CCN)NC(=O)c2ccnc(-c3ccccc3)c2)[C@@H](C)O)CCNC(=O)[C@H]([C@@H](C)O)NC(=O)[C@H](CCN)NC(=O)[C@H](CCN)NC1=O ({Isonicotinoyl(2-Ph)}-[Dab]T[Dap][Dab][Dab][dF]L[Dab][Dab]T; lactam 4-C) | 82 | 0.125 | 0.25 | 0.25 | 1 | 1 (≈ 0.813 µM) | 0.25 | 2 | 4 (≈ 3.25 µM)
3 | CC(C)C[C@@H]1NC(=O)[C@@H](Cc2ccccc2)NC(=O)[C@H](CCN)NC(=O)[C@@H](NC(=O)[C@H](CN)NC(=O)[C@@H](NC(=O)[C@H](CCN)NC(=O)c2cnnc(-c3ccccc3)c2)[C@@H](C)O)CCNC(=O)[C@H]([C@@H](C)O)NC(=O)[C@H](CCN)NC(=O)[C@H](CCN)NC1=O (X1-[Dab]T[Dap][Dab][Dab][dF]L[Dab][Dab]T; lactam 4-C) | 84 | 0.125 | 0.125 | 0.25 | 2 | 4 (≈ 3.25 µM) | 0.25 | 2 | 8 (≈ 6.5 µM)
4 | COc1ccc(-c2ccccc2)cc1C(=O)N[C@@H](CCN)C(=O)N[C@H](C(=O)N[C@@H](CN)C(=O)N[C@H]1CCNC(=O)[C@H]([C@@H](C)O)NC(=O)[C@H](CCN)NC(=O)[C@H](CCN)NC(=O)[C@H](CC(C)C)NC(=O)[C@@H](Cc2ccccc2)NC(=O)[C@H](CCN)NC1=O)[C@@H](C)O (X13-[Dab]T[Dap][Dab][Dab][dF]L[Dab][Dab]T; lactam 4-C) | 19 | 0.5 | 0.25 | 0.25 | 4 | 4 (≈ 3.18 µM) | 0.5 | 2 | 2 (≈ 1.59 µM)
5 | CC(C)C[C@@H]1NC(=O)[C@@H](Cc2ccccc2)NC(=O)[C@H](CCN)NC(=O)[C@@H](NC(=O)[C@H](CN)NC(=O)[C@@H](NC(=O)[C@H](CCN)NC(=O)c2ccc(-c3ccccc3)c(C#N)c2)[C@@H](C)O)CCNC(=O)[C@H]([C@@H](C)O)NC(=O)[C@H](CCN)NC(=O)[C@H](CCN)NC1=O (X8-[Dab]T[Dap][Dab][Dab][dF]L[Dab][Dab]T; lactam 4-C) | 32 | 0.5 | 0.5 | 0.25 | 1 | 1 (≈ 0.797 µM) | 1 | 2 | 4 (≈ 3.19 µM)
6 | CC(C)C[C@@H]1NC(=O)[C@@H](Cc2ccccc2)NC(=O)[C@H](CCN)NC(=O)[C@@H](NC(=O)[C@H](CN)NC(=O)[C@@H](NC(=O)[C@H](CCN)NC(=O)c2ccc(Cl)c(-c3ccccn3)c2)[C@@H](C)O)CCNC(=O)[C@H]([C@@H](C)O)NC(=O)[C@H](CCN)NC(=O)[C@H](CCN)NC1=O (X5-[Dab]T[Dap][Dab][Dab][dF]L[Dab][Dab]T; lactam 4-C) | 72 | 0.25 | 0.25 | 0.25 | 4 | 4 (≈ 3.16 µM) | 1 | 4 | 16 (≈ 12.6 µM)
7 | CC(C)C[C@@H]1NC(=O)[C@@H](Cc2ccccc2)NC(=O)[C@H](CCN)NC(=O)[C@@H](NC(=O)[C@H](CN)NC(=O)[C@@H](NC(=O)[C@H](CCN)NC(=O)c2ccc(Cl)c(-c3ccccc3)c2)[C@@H](C)O)CCNC(=O)[C@H]([C@@H](C)O)NC(=O)[C@H](CCN)NC(=O)[C@H](CCN)NC1=O (X12-[Dab]T[Dap][Dab][Dab][dF]L[Dab][Dab]T; lactam 4-C) | 14 | 0.25 | 0.25 | 0.5 | 1 | 1 (≈ 0.791 µM) | 1 | 0.5 | 1 (≈ 0.791 µM)
8 | CC(C)C[C@@H]1NC(=O)[C@@H](Cc2ccccc2)NC(=O)[C@H](CCN)NC(=O)[C@@H](NC(=O)[C@H](CN)NC(=O)[C@@H](NC(=O)[C@H](CCN)NS(=O)(=O)c2cccc(-c3ccccc3)c2)[C@@H](C)O)CCNC(=O)[C@H]([C@@H](C)O)NC(=O)[C@H](CCN)NC(=O)[C@H](CCN)NC1=O (X17-[Dab]T[Dap][Dab][Dab][dF]L[Dab][Dab]T; lactam 4-C) | 42 | 0.25 | 0.5 | 1 | 64 | > 64 | 0.25 | 2 | 4 (≈ 3.16 µM)
9 | COc1cc(C(=O)N[C@@H](CCN)C(=O)N[C@H](C(=O)N[C@@H](CN)C(=O)N[C@H]2CCNC(=O)[C@H]([C@@H](C)O)NC(=O)[C@H](CCN)NC(=O)[C@H](CCN)NC(=O)[C@H](CC(C)C)NC(=O)[C@@H](Cc3ccccc3)NC(=O)[C@H](CCN)NC2=O)[C@@H](C)O)cc(-c2ccccc2)c1 (X11-[Dab]T[Dap][Dab][Dab][dF]L[Dab][Dab]T; lactam 4-C) | 26 | 0.25 | 0.25 | 0.25 | 4 | 8 (≈ 6.35 µM) | 0.5 | 2 | 4 (≈ 3.18 µM)
10 | CC(C)C[C@@H]1NC(=O)[C@@H](Cc2ccccc2)NC(=O)[C@H](CCN)NC(=O)[C@@H](NC(=O)[C@H](CN)NC(=O)[C@@H](NC(=O)[C@H](CCN)NC(=O)c2ccnc(-c3ccc(Cl)cc3)c2)[C@@H](C)O)CCNC(=O)[C@H]([C@@H](C)O)NC(=O)[C@H](CCN)NC(=O)[C@H](CCN)NC1=O (X4-[Dab]T[Dap][Dab][Dab][dF]L[Dab][Dab]T; lactam 4-C) | 30 | 0.25 | 0.25 | 0.25 | 1 | 1 (≈ 0.791 µM) | 0.5 | 1 | 1 (≈ 0.791 µM)
11 | COc1ccc(-c2cc(C(=O)N[C@@H](CCN)C(=O)N[C@H](C(=O)N[C@@H](CN)C(=O)N[C@H]3CCNC(=O)[C@H]([C@@H](C)O)NC(=O)[C@H](CCN)NC(=O)[C@H](CCN)NC(=O)[C@H](CC(C)C)NC(=O)[C@@H](Cc4ccccc4)NC(=O)[C@H](CCN)NC3=O)[C@@H](C)O)ccn2)cc1 (X9-[Dab]T[Dap][Dab][Dab][dF]L[Dab][Dab]T; lactam 4-C) | 78 | 0.25 | 0.25 | 0.25 | 2 | 2 (≈ 1.59 µM) | 0.5 | 2 | 8 (≈ 6.35 µM)
